Laboratory results published in article PMC6980386 (Traffic (Copenhagen, Denmark), 2019).

Assays:
[1] = target: truncated huCD4 D1D2 L12A (Homo sapiens, UniProt P01730, L12A); assay: Cell-free in vitro translation and translocation; assay type: biochemical; settings: 15 μM CADA
How it was run: (§1)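 Truncated huCD4 D1D2 (lacking glycosylation sites and membrane anchor) was made by PCR and transcribed with T7. Proteinase K protection ran 30 min on ice and was quenched with PMSF. Products were separated by SDS-PAGE and imaged by phosphor imaging. The SP-cleaved band was normalised to the matching control. Data are from 2–5 independent experiments, compared with WT by Welch t test.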

[2] = target: FL huCD4 K27R (Homo sapiens, UniProt P01730, K27R); assay: CADA down-modulation of cellular huCD4; assay type: cell-based; settings: HEK293T, 48h
How it was run: (§2)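 HEK293T cells, seeded overnight in DMEM with 10% serum, 1 mM sodium pyruvate and 0.075% NaHCO₃, were lipofected with full-length human CD4 (WT or mutant). Test compound in DMSO was added 6 h post-transfection as 1:5 serial dilutions (50–0.016 μM) for 48 h. Surface CD4 was stained with FITC/APC anti-CD4 (SK3) and read by flow cytometry. IC50 is 50% of the untreated signal, from four-parameter fits of ≥3 replicate experiments. FC is mutant/WT mean IC50.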

[3] = target: huCD4_1–32-YFP V13A (Homo sapiens, UniProt P01730, V13A); assay: CADA inhibition of huCD4_1–32-YFP secretion; assay type: cell-based
How it was run: (§3)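 HEK293T cells were grown in DMEM with 10% FBS and 10 mM HEPES, seeded and left to adhere overnight, then transiently transfected with plasmid by Lipofectamine. Test compound was added 6 h after transfection as a 1:5 serial dilution (50 to 0.016 μM) for 48 h. Secreted YFP in the supernatant was captured on GFP-Trap magnetic beads for 1 h, washed with PBS and measured by flow cytometry. IC50 is the concentration that halves the signal relative to the untreated control, taken from a four-parameter fit of at least three replicate experiments. FC is the mutant mean IC50 divided by the WT mean IC50.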

[4] = target: FL huCD4 L16A (Homo sapiens, UniProt P01730, L16A); assay: CADA down-modulation of cellular huCD4; assay type: cell-based
How it was run: as §2

[5] = target: huCD4_1–32-YFP R3A (Homo sapiens, UniProt P01730, R3A); assay: CADA inhibition of huCD4_1–32-YFP secretion; assay type: cell-based
How it was run: as §3

[6] = target: FL huCD4 K26R (Homo sapiens, UniProt P01730, K26R); assay: CADA down-modulation of cellular huCD4; assay type: cell-based; settings: HEK293T, 48h
How it was run: as §2

[7] = target: huCD4_1–32-YFP L12A (Homo sapiens, UniProt P01730, L12A); assay: CADA inhibition of huCD4_1–32-YFP secretion; assay type: cell-based
How it was run: as §3

[8] = target: FL huCD4 L30A (Homo sapiens, UniProt P01730, L30A); assay: CADA down-modulation of cellular huCD4; assay type: cell-based
How it was run: as §2

[9] = target: truncated huCD4 D1D2 K27A (Homo sapiens, UniProt P01730, K27A); assay: Cell-free in vitro translation and translocation; assay type: biochemical; settings: 15 μM CADA
How it was run: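 Proteinase K protection 30 min on ice, quenched with PMSF. Pellets washed in low-salt buffer (HEPES pH 7.6), then SDS-PAGE and phosphor imaging. Translocation normalised to untreated WT. Two to five independent experiments; Welch's t test.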

[10] = target: FL huCD4 P20A (Homo sapiens, UniProt P01730, P20A); assay: CADA down-modulation of cellular huCD4; assay type: cell-based
How it was run: as §2

[11] = target: truncated huCD4 D1D2 WT (Homo sapiens, UniProt P01730); assay: Cell-free in vitro translation and translocation; assay type: biochemical
How it was run: as §1

[12] = target: FL huCD4 Q24A (Homo sapiens, UniProt P01730, Q24A); assay: CADA down-modulation of cellular huCD4; assay type: cell-based
How it was run: as §2

[13] = target: huCD4_1–32-YFP Q24A (Homo sapiens, UniProt P01730, Q24A); assay: CADA inhibition of huCD4_1–32-YFP secretion; assay type: cell-based
How it was run: as §3

[14] = target: huCD4_1–32-YFP G31A (Homo sapiens, UniProt P01730, G31A); assay: CADA inhibition of huCD4_1–32-YFP secretion; assay type: cell-based
How it was run: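 HEK293T cells were lipofected with human CD4 residues 1–32 fused to the N-terminus of YFP (secreted, no membrane anchor). Test compound was added 6 h post-transfection as 1:5 serial dilutions (50–0.016 μM) for 48 h. Supernatant was captured on GFP-Trap magnetic beads for 1 h, washed in PBS, and YFP was read by flow cytometry. IC50 is 50% of the untreated control, from four-parameter fits of ≥3 replicate experiments. FC is mutant/WT mean IC50.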

[15] = target: FL huCD4 R8A (Homo sapiens, UniProt P01730, R8A); assay: CADA down-modulation of cellular huCD4; assay type: cell-based; settings: read-out: Cellular huCD4 IC50 (μM) Mean, HEK293T, CADA 48h
How it was run: as §2

[16] = target: FL huCD4 WT (Homo sapiens, UniProt P01730); assay: CADA down-modulation of cellular huCD4; assay type: cell-based
How it was run: as §2

[17] = target: huCD4_1–32-YFP V29A (Homo sapiens, UniProt P01730, V29A); assay: CADA inhibition of huCD4_1–32-YFP secretion; assay type: cell-based; settings: + less, − more sensitive to CADA
How it was run: as §3

[18] = target: huCD4_1–32-YFP P20A (Homo sapiens, UniProt P01730, P20A); assay: CADA inhibition of huCD4_1–32-YFP secretion; assay type: cell-based
How it was run: as §3

[19] = target: FL huCD4 K26E (Homo sapiens, UniProt P01730, K26E); assay: CADA down-modulation of cellular huCD4; assay type: cell-based; settings: HEK293T, 48h
How it was run: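 Transient transfection of HEK293T cells (Lipofectamine), seeded the night before. Test compound added 6 h post-transfection as a serial 1:5 dilution from 50 to 0.016 μM, then 48 h culture. Surface CD4 stained with FITC- or APC-labelled anti-human CD4 (clone SK3) and read by flow cytometry. IC50 is the concentration reducing signal to 50% of untreated control, interpolated from four-parameter curves (≥3 replicate experiments; 95% CI).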

[20] = + less, − more sensitive to CADA
[21] = read-out: Secreted YFP IC50 (μM) Mean, HEK293T, CADA 48h
[22] = read-out: Cellular huCD4 IC50 (μM) Mean, HEK293T, CADA 48h

SMILES: C=C1CN(S(=O)(=O)c2ccc(C)cc2)CCCN(Cc2ccccc2)CCCN(S(=O)(=O)c2ccc(C)cc2)C1 [CADA, Cyclotriazadisulfonamide]
- sensitivity of translocation towards CADA compared to WT [1]: higher sensitivity towards CADA
- sensitivity to CADA [2]: kept full sensitivity to CADA
- Secreted YFP FC (fold change of mean IC50 relative to WT) [3, 20]: −2.8
- IC50 [3, 21]: 0.46 µM
- Cellular huCD4 FC (fold change of mean IC50 relative to WT) [4, 20]: −4.9
- IC50 [4, 22]: 0.11 µM
- Secreted YFP FC (fold change of mean IC50 relative to WT) [5, 20]: +1.6
- IC50 [5, 21]: 1.99 µM
- sensitivity to CADA [6]: kept full sensitivity to CADA
- enhanced CADA sensitivity relative to WT [7]: 5 fold
- Secreted YFP FC (fold change of mean IC50 relative to WT) [7, 20]: −5.3
- IC50 [7, 21]: 0.24 µM
- Cellular huCD4 FC (fold change of mean IC50 relative to WT) [8, 20]: +1.6
- IC50 [8, 22]: 0.84 µM
- sensitivity of translocation towards CADA compared to WT [9]: significantly reduced sensitivity to CADA
- Cellular huCD4 FC (fold change of mean IC50 relative to WT) [10, 20]: +4.4
- IC50 [10, 22]: 2.35 µM
- inhibition of translocation by CADA ([11]; 15 μM CADA vs DMSO, rabbit reticulocyte lysate, ovine microsomes): 75%
- effect of CADA on co-translational translocation ([11]; increasing doses of CADA): dose-dependently prevented by CADA
- Cellular huCD4 FC (fold change of mean IC50 relative to WT) [12, 20]: +2.3
- IC50 [12, 22]: 1.22 µM
- Secreted YFP FC (fold change of mean IC50 relative to WT) [13, 20]: +3.3
- IC50 [13, 21]: 4.22 µM
- Secreted YFP FC (fold change of mean IC50 relative to WT) [14, 20]: +2.0
- IC50 [14, 21]: 2.56 µM
- IC50 [15]: 4.2 µM
- Cellular huCD4 FC (fold change of mean IC50 relative to WT) [16, 20]: 1.00
- IC50 [16, 22]: 0.54 µM
- Secreted YFP FC (fold change of mean IC50 relative to WT) [17]: −1.1
- Secreted YFP FC (fold change of mean IC50 relative to WT) [18, 20]: >+39
- IC50 [18, 21]: > 50 µM
- sensitivity to CADA [19]: copied the alanine substitution phenotypes
